Measurements published in ChEMBL document CHEMBL3352313 (J Med Chem, 2014).
pEC50: −log10 of the molar value.

Tests used:
[1] = molecular target: T1, Muscarinic acetylcholine receptor M5 (Homo sapiens, UniProt P08912); assay: Positive allosteric modulator activity at human muscarinic acetylcholine receptor subtype 5 expressed in CHO cells by calcium mobilization assay; format: functional, cell-based; conditions: for pEC50: read-out: EC50; for EC50: cho
T1 sequence (P08912 whole entry): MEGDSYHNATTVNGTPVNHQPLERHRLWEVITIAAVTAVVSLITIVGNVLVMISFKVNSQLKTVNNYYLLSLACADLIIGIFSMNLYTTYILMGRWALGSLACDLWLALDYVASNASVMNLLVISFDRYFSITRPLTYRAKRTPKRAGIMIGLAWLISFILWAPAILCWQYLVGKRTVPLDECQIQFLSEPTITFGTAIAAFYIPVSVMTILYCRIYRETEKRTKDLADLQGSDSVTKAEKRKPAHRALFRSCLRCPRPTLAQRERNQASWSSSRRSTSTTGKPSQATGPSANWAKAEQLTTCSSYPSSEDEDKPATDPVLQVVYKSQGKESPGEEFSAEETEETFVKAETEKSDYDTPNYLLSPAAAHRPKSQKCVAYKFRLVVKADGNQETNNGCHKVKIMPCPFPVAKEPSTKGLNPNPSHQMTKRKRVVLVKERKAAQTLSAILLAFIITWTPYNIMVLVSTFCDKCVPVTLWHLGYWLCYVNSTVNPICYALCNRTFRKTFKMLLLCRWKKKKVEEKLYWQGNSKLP

[2] = Intrinsic clearance in rat liver microsomes; format: ADME; conditions: read-out: CLH
Method in brief: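 Microsomal intrinsic clearance, used in the well-stirred model of organ clearance, not corrected for plasma fraction unbound, to predict hepatic clearance.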

[3] = molecular target: T2, Muscarinic acetylcholine receptor M5 (Homo sapiens) (UniProt P08912); assay: Positive allosteric modulator activity at human muscarinic acetylcholine receptor subtype 5 expressed in CHO cells by calcium mobilization assay relative to acetylcholine; format: functional, cell-based
T2 sequence (whole entry): T1 sequence (P08912 whole entry)

[4] = molecular target: T2, Muscarinic acetylcholine receptor M5 (Homo sapiens); assay: Positive allosteric modulator activity at human muscarinic acetylcholine receptor subtype 5 expressed in CHO cells assessed as fold shift in acetylcholine-induced response at 10 uM by calcium mobilization assay; format: functional, cell-based
Method in brief: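 In hM5 CHO cells by calcium mobilization, PAM at a fixed 10 μM or vehicle is added before an ACh concentration-response curve. Fold shift is the ratio of ACh potency without PAM to potency with PAM.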

[5] = molecular target: T2, Muscarinic acetylcholine receptor M5 (Homo sapiens); assay: Displacement of [3H]NMS from human muscarinic acetylcholine receptor subtype 5 expressed in CHO cell membranes assessed as radioligand binding level by scintillation counting method

| pEC50 [1] | %max [3] [%] | SMILES | further results |
| --- | --- | --- | --- |
| 6.89 | 103 | O=C(C1CCN(S(=O)(=O)c2ccc3[nH]ncc3c2)CC1)N(Cc1ccccc1C(F)(F)F)CC1CCC1 | CLint scaled [2]: > 500 mL/min/kg |
| 6.01 | 90 | CCN(C(=O)C1CCN(S(=O)(=O)c2ccc(OC)cc2)CC1)[C@H](C)c1ccccc1 | fold change (FC) [4]: 7 |
| 6.82 | 100 | CCC(C)N(Cc1ccccc1C(F)(F)F)C(=O)C1CCN(S(=O)(=O)c2ccc3[nH]ncc3c2)CC1 (stereo unspecified) | – |
| 6.03 | 80 | CCN(C(=O)C1CCN(S(=O)(=O)c2ccc3occc3c2)CC1)[C@H](C)c1ccccc1 | – |
| 5.62 | 80 | CCN(Cc1ccccc1)C(=O)C1CCN(S(=O)(=O)c2ccc3occc3c2)CC1 | – |
| 5.68 | 84 | CCN(Cc1ccccc1F)C(=O)C1CCN(S(=O)(=O)c2ccc3cn[nH]c3c2)CC1 | – |
| 6.32 | 92 | CCN(Cc1ccccc1C(F)(F)F)C(=O)C1CCN(S(=O)(=O)c2ccc3cn[nH]c3c2)CC1 | fold change (FC) [4]: 7 |
| 5.77 | 86 | CCN(Cc1ccccc1)C(=O)C1CCN(S(=O)(=O)c2ccc3cn[nH]c3c2)CC1 | fold change (FC) [4]: 4.8 |
| 6.92 | 102 | O=C(C1CCN(S(=O)(=O)c2ccc3[nH]ncc3c2)CC1)N(Cc1ccccc1C(F)(F)F)CC1CC1 | CLint scaled [2]: > 500 mL/min/kg |
| 6.92 | 104 | CC(C)(C)CN(Cc1ccccc1C(F)(F)F)C(=O)C1CCN(S(=O)(=O)c2ccc3[nH]ncc3c2)CC1 | CLint scaled [2]: > 500 mL/min/kg |
| 5.59 | 85 | CCN(Cc1cccc(OC)c1)C(=O)C1CCN(S(=O)(=O)c2ccc3cn[nH]c3c2)CC1 | – |
| 6.12 | 92 | CCN(Cc1ccccc1OC)C(=O)C1CCN(S(=O)(=O)c2ccc3cn[nH]c3c2)CC1 | – |
| 5.13 | 93 | CCN(Cc1ccccc1)C(=O)C1CCN(S(=O)(=O)c2ccc3c(c2)OCO3)CC1 | – |
| 6.46 | 78 | CCN(Cc1ccccc1Cl)C(=O)C1CCN(S(=O)(=O)c2ccc3[nH]ncc3c2)CC1 | – |
| 5.52 | 81 | CCN(Cc1ccccc1)C(=O)C1CCN(S(=O)(=O)c2ccc3nsnc3c2)CC1 | – |
| 6.80 | 94 | CCCN(Cc1ccccc1C(F)(F)F)C(=O)C1CCN(S(=O)(=O)c2ccc3[nH]ncc3c2)CC1 | – |
| 5.95 | 88 | CCN(C(=O)C1CCN(S(=O)(=O)c2ccc3c(c2)CCO3)CC1)[C@H](C)c1ccccc1 | – |
| 6.06 | 78 | CCN(Cc1cccc(C)c1)C(=O)C1CCN(S(=O)(=O)c2ccc3cn[nH]c3c2)CC1 | – |
| 5.74 | 84 | O=C(C1CCN(S(=O)(=O)c2ccc3[nH]ncc3c2)CC1)N(Cc1ccccc1C(F)(F)F)C1CCC1 | – |
| 6.12 | 87 | CCN(C(=O)C1CCN(S(=O)(=O)c2ccc3cn[nH]c3c2)CC1)[C@H](C)c1ccccc1 | – |
| 6.14 | 97 | CCN(C(=O)C1CCN(S(=O)(=O)c2ccc3c(c2)CCC3)CC1)[C@H](C)c1ccccc1 | – |
| 5.48 | 84 | CCN(Cc1ccccc1)C(=O)C1CCN(S(=O)(=O)c2ccc(OC)cc2)CC1 | – |

The next lines start with the compound.

| SMILES | pEC50 [1] | %max [3] [%] | further results |
| --- | --- | --- | --- |
| CCN(Cc1ccccc1)C(=O)C1CCN(S(=O)(=O)c2ccc(C(F)(F)F)nc2)CC1 | < 5.00 | – | – |
| CCN(Cc1ccc(F)cc1)C(=O)C1CCN(S(=O)(=O)c2ccc3cn[nH]c3c2)CC1 | < 5.00 | 55 | – |
| CCN(Cc1ccccc1Cl)C(=O)C1CCN(S(=O)(=O)c2ccc3cn[nH]c3c2)CC1 | 6.19 | 93 | – |
| CCN(Cc1cccc(C(F)(F)F)c1)C(=O)C1CCN(S(=O)(=O)c2ccc3cn[nH]c3c2)CC1 | 5.25 | 59 | – |
| CCN(Cc1ccccc1)C(=O)C1CCN(S(=O)(=O)c2c[nH]cn2)CC1 | < 5.00 | – | – |
| CCN(Cc1ccccc1)C(=O)C1CCN(S(=O)(=O)c2ccc3c(c2)OCCO3)CC1 | – | – | fold change (FC) [4]: 2.3 |
| CCN(Cc1ccccc1)C(=O)C1CCN(S(=O)(=O)c2ccncc2)CC1 | < 5.00 | – | – |
| O=C(C1CCN(S(=O)(=O)c2ccc3[nH]ncc3c2)CC1)N(CCF)Cc1ccccc1C(F)(F)F | 5.89 | 95 | – |
| O=C(C1CCN(S(=O)(=O)c2ccc3[nH]ncc3c2)CC1)N(CCO)Cc1ccccc1C(F)(F)F | < 5.00 | 60 | – |
| CCN(Cc1ccccc1)C(=O)C1CCN(S(=O)(=O)c2ccc3[nH]ncc3c2)CC1 | 5.80 | 86 | fold change (FC) [4]: 5.4 |
| CCN(Cc1ccccc1)C(=O)C1CCN(S(=O)(=O)c2ccccc2)CC1 | 5.21 | 69 | – |
| CCN(Cc1ccccc1)C(=O)C1CCN(S(=O)(=O)c2ccccn2)CC1 | < 5.00 | – | – |
| CCN(Cc1ccccc1)C(=O)C1CCN(S(=O)(=O)c2ccc3cccnc3c2)CC1 | < 5.00 | 66 | – |
| CC(C)N(Cc1ccccc1C(F)(F)F)C(=O)C1CCN(S(=O)(=O)c2ccc3[nH]ncc3c2)CC1 | < 5.00 | 54 | – |
| CCN(Cc1ccccc1)C(=O)C1CCN(S(=O)(=O)c2cccc(OC)c2)CC1 | 5.51 | 77 | – |
| CCN(Cc1ccccc1)C(=O)C1CCN(S(=O)(=O)c2cccc3nsnc23)CC1 | < 5.00 | – | – |

| SMILES | pEC50 [1] | %max [3] [%] | further results |
| --- | --- | --- | --- |
| O=C(C1CCN(S(=O)(=O)c2ccc3[nH]ncc3c2)CC1)N(Cc1ccccc1C(F)(F)F)C1CC1 | – | – | EC50 [1]: Not Active |
| CCN(Cc1ccccc1)C(=O)C1CCN(S(=O)(=O)c2cccnc2)CC1 | < 5.00 | – | – |
| CN1[C@@H]2CC[C@H]1C[C@@H](OC(=O)C(CO)c1ccccc1)C2 (stereo partly specified) | – | – | %max [5]: 1.8% |
| CCN(Cc1ccccc1C)C(=O)C1CCN(S(=O)(=O)c2ccc3cn[nH]c3c2)CC1 | 6.06 | 103 | – |
| CCN(Cc1ccccc1)C(=O)C1CCN(S(=O)(=O)c2c(C)noc2C)CC1 | < 5.00 | – | – |
| CCN(Cc1ccccc1)C(=O)C1CCN(S(=O)(=O)c2ccccc2OC)CC1 | < 5.00 | – | – |
| CCN(Cc1cccc(F)c1)C(=O)C1CCN(S(=O)(=O)c2ccc3cn[nH]c3c2)CC1 | 5.82 | 89 | – |
| CCN(Cc1ccccc1)C(=O)C1CCN(S(=O)(=O)c2ccc(OC)c(OC)c2)CC1 | < 5.00 | 57 | – |
| CCN(Cc1ccccc1)C(=O)C1CCN(S(=O)(=O)c2ccc(C)s2)CC1 | < 5.00 | 64 | – |
| CCN(C(=O)C1CCN(S(=O)(=O)c2ccc(OC)cc2)CC1)[C@@H](C)c1ccccc1 | – | – | EC50 [1]: Not Active |
| CCN(Cc1cccc(Cl)c1)C(=O)C1CCN(S(=O)(=O)c2ccc3cn[nH]c3c2)CC1 | 5.80 | 77 | – |
| CCN(Cc1ccc(C(F)(F)F)cc1)C(=O)C1CCN(S(=O)(=O)c2ccc3cn[nH]c3c2)CC1 | – | – | EC50 [1]: Not Active |
| CCN(Cc1ccccc1)C(=O)C1CCN(S(=O)(=O)c2cccc3c2OCCO3)CC1 | < 5.00 | 53 | – |
| CCN(C(=O)C1CCN(S(=O)(=O)c2ccc3[nH]ncc3c2)CC1)[C@H](C)c1ccccc1 | 6.13 | 86 | fold change (FC) [4]: 12 |
| C=CCN(Cc1ccccc1C(F)(F)F)C(=O)C1CCN(S(=O)(=O)c2ccc3[nH]ncc3c2)CC1 | 5.74 | 79 | – |
